What was measured:
Rattus norvegicus [1] = species: Rattus norvegicus; assay: The equieffective molar ratio of the concentrations of the test compound and dequalinium that cause 50% inhibition of the after hyper polarization (AHP); format: functional
In short: (§1)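 Cultured neurons (3-10 days in culture); action potentials evoked every 5 s by depolarizing current pulses; drugs applied at known concentration in continuously flowing bath. AHP amplitude measured with and without compound for percent inhibition. Dequalinium tested on every cell; EMR = ratio of concentrations of compound and dequalinium giving 50% AHP inhibition in the same experiment. IC50 and EMR from simultaneous nonlinear least-squares Hill fits; each concentration tested on at least three neurons.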

Rattus norvegicus [2] = species: Rattus norvegicus; assay: Compound was tested for its ability to inhibit the after hyperpolarization which follows the action potential in rat sympathetic neurons.; format: functional, organism-based; details: Sympathetic neuron; in short: as §1
Rattus norvegicus [3] = species: Rattus norvegicus; assay: The equieffective molar ratio of the concentrations of the test compound and after hyperpolarization (AHP); format: functional

| SMILES | IC50 (Rattus norvegicus [2]) [µM] | EMR (Rattus norvegicus [1]) | EMR (Rattus norvegicus [3]) |
| --- | --- | --- | --- |
| Nc1cc[n+](CCCCCCCC[n+]2ccc(N)c3ccccc32)c2ccccc12 | 2 | 2.1 |  |
| Nc1cc[n+](CCCCCC[n+]2ccc(N)c3ccccc32)c2ccccc12 | 2 | 1.8 |  |
| Nc1cc[n+](CCCCCCCCCC[n+]2ccc(N)c3ccccc32)c2ccccc12 |  | 1.3 |  |
| Nc1cc[n+](CCCC[n+]2ccc(N)c3ccccc32)c2ccccc12 | 1.8 | 3.2 |  |
| Nc1cc[n+](CCC[n+]2ccc(N)c3ccccc32)c2ccccc12 | 4.5 |  | 8.3 |

More lines, main results first:

| IC50 (Rattus norvegicus [2]) [µM] | SMILES | EMR (Rattus norvegicus [1]) | EMR (Rattus norvegicus [3]) |
| --- | --- | --- | --- |
| 1.7 | Nc1cc[n+](CCCCCCCCCCCC[n+]2ccc(N)c3ccccc32)c2ccccc12 | 1.8 |  |
| 1 | Nc1cc[n+](CCCCC[n+]2ccc(N)c3ccccc32)c2ccccc12 | 1 |  |
| 0.9 | Cc1cc(N)c2ccccc2[n+]1CCCCCCCCCC[n+]1c(C)cc(N)c2ccccc21.[Cl-].[Cl-] [DEQUALINIUM CHLORIDE] |  | 1 |
